The whole screen tested about 300,000 compounds, of which about 4,400 (1.5%) were called active. The sample holds actives, similar compounds and a random draw of the others, so the mix is not that of the screen. Values without a mark were called inactive.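 Rule for the calls: active = mean inhibition across valid replicates above about 55% (limit read from the data); inconclusive = mean below that limit but half or more replicates reach it; inactive = mean below it, under half of replicates reach it.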
Assay: inhibitors of intracellular T. cruzi growth, primary screen, luminescence, NIH3T3 host cells (AID 1885);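 note: signal also drops with host cell toxicity which is not excluded here; 0% = plate median of DMSO wells and 100% = zero luminescence signal; higher percent means less beta-gal luminescence so fewer parasites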
Conditions: T. cruzi beta-gal in NIH3T3, luminescence, 90 h; active compounds read high; concentration not given here
Method in brief: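 Assay system: NIH/3T3 host cells with β-galactosidase reporter T. cruzi; input: 5,000 host fibroblasts per well; compound: single 50 nL compound addition per well in DMSO; timing: ≥90 h infection period, 3 h prior cell attachment; measured by: GalScreen β-gal luminescence, detergent lysis, 60 min; evaluation: percent inhibition of parasite-derived β-gal signal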

SMILES	inhibition
Cc1cc(-c2ccc(/C=N/n3cnnc3)o2)c([N+](=O)[O-])cc1C	-3.12%
CSc1cccc(NC(=S)N(Cc2ccccc2)Cc2ccccn2)c1	2.49%
O=C(NCC1CCN(Cc2ccccc2Cl)CC1)Nc1cccc(Cl)c1	49.4%
CN1C2CCC1CC(NC(=O)c1ccc([N+](=O)[O-])cc1)C2 (centres undefined)	8.42%
CCOc1ccc2ccccc2c1/C=N/NC(=O)c1c(C)cc(C)[nH]c1=O	13.7%
Cc1cccc(NC(=O)c2sc(-c3ccccc3)nc2-c2ccc([N+](=O)[O-])cc2)c1	55.5% (active)
Nc1scc[n+]1Cc1cccc2cccnc12	-1.61%
Cc1nc(N2CCC(C)CC2)c2c(C)c(C(=O)Nc3cc(F)ccc3C)sc2n1	49.5%
CCOC(=O)CC1C(=O)NCCN1c1nc2c(C)cccn2c(=O)c1/C=C1\SC(=S)N(C(C)CC)C1=O (centres undefined)	25.7%
CC(=O)c1cccc(CN2CCC(CO)(Cc3ccccc3)CC2)c1	11.2%
O=C(NC1CCCCC1)C1CCC(CNS(=O)(=O)c2ccccc2)CC1 (centres undefined)	-8.43%
COc1cccc(COc2ccc(N(C)S(=O)(=O)c3ccccc3)cc2)c1	9.64%
O=C(NCCCn1ccnc1)c1ccccc1F	7.44%
CCOC(=O)N1CCN(S(=O)(=O)c2ccc(-n3cnnn3)cc2)CC1	0.644%
CCCNC(=O)CCc1c(C)nc2c(c(C)nn2-c2ccccc2)c1C	28%
COc1cccc(COC(=O)C2CCN(S(=O)(=O)c3ccc(Cl)cc3)CC2)c1OC	-3.47%
COc1ccc(OCc2cc(C(=O)NCC3(C)COC3)no2)c(Cl)c1	-0.702%
COc1ccc(CNC(=O)C(=O)N2CCC3(CC2)OCCN3S(=O)(=O)c2ccc(C)cc2)cc1	-4.09%
CCc1nc(NCCO)c(C#N)c2c1CCCC2	-15%
CCN1CCN(C(c2cccnc2)c2cc(Cl)c3cccnc3c2O)CC1 (centres undefined)	57.7% (active)
Cc1ccc(S(=O)(=O)NCCN2CCOCC2)cc1C	1.47%

SMILES	inhibition
Cc1onc(-c2ccccc2Cl)c1C(=O)N(Cc1ccc(N(C)C)cc1)C(C)C	37.7%
Cc1ccccc1-n1c(SCC(=O)NCc2cccs2)nnc1-c1ccncc1	9.95%
CCOc1cnc(C(=O)NNC(=O)c2ccccc2Br)o1	-24%
Cc1ccc(Cc2nnc(SCC(=O)Nc3ccc(C)cc3C)[nH]c2=O)cc1	-8.53%
CCN(CC)S(=O)(=O)c1ccc(C(=O)N2CCN(C3=NS(=O)(=O)c4ccccc43)CC2)cc1	0.744%
Cc1nc(/N=C(\N)NC(=O)NC2CCCCC2)nc2ccccc12	10.4%
CCN1CCN(CCNC(=O)c2ccc(/C=C3/Sc4ccccc4N(Cc4cccc(C)c4)C3=O)cc2)CC1	59% (active)
CCC1CCC/C1=N\NC(=O)c1ccc(Cl)cc1 (centres undefined)	-10.7%
CCOc1ccc(S(=O)(=O)N2CCC(C(=O)OCc3ccc(OC)cc3)CC2)cc1	-1.31%
CCC(=O)Nc1ccc(C(=O)Nc2cccc(OC)c2)cc1	-19%
COc1cc2ccccc2cc1C(=O)Nc1ccncc1	6.55%
O=C(NC1CCN(Cc2ccccc2)CC1)c1ccc(Oc2cc(Cl)cc(Cl)c2)o1	44.9%
Cc1ccc(-c2ccc(/C=N/NC(=O)CN3CCOCC3)o2)cc1[N+](=O)[O-]	-11.4%
CC(C)Nc1nnc(SC(C)C(=O)N(C)C2CCCCC2)s1 (centres undefined)	-3%
Cc1cccc(C(=O)OC(C)CN2CCCC2)c1 (centres undefined)	-8.01%
O=C(Cc1nc2ccccc2[nH]c1=O)c1ccc(Cl)cc1	0.565%
COc1ccccc1C(CNC(=O)c1cccc(NS(=O)(=O)c2ccc(Br)cc2)c1)N(C)C (centres undefined)	0.0669%
CC(C)(C)NC(=O)Cn1cnc2cc([N+](=O)[O-])ccc2c1=O	33.5%
O=S(=O)(c1ccccc1)N1CCC(c2ccccc2)CC1	0.981%
COc1ccc(C(=O)NC(=S)N2CCCCC2c2cccnc2)cc1OC (centres undefined)	57.2% (active)
COc1c(C)c2c(c(O)c1C/C=C(\C)CCC(=O)O)C(=O)OC2	62.2% (active)

SMILES	inhibition
O=C(CSc1ncnc2c1oc1ccccc12)NC1CCCC1	9.78%
S=C(Nc1ccc(Br)cc1Cl)NC1CCN(Cc2ccccc2)CC1	60.4% (active)
Cc1occc1C(=O)NC1CCCN(Cc2ccc(CC(C)C)cc2)C1 (centres undefined)	57.7% (active)
O=C(CN1CCCCCC1)Nc1ccc(S(=O)(=O)N2CCCCC2)cc1	-0.319%
CC(=O)c1sc(N/N=C/c2ccc(C(C)C)cc2)nc1C	65.4% (active)
Cc1cccc(CN2CCC(CNC(=O)Nc3ccc(F)c(Cl)c3)CC2)c1	46.2%
Cc1cc(Nc2ccc(Br)cc2)nc2ccccc12	32.6%
Cc1cc(C(=O)N/N=C/c2cc([N+](=O)[O-])cc(C)c2O)n[nH]1	-40.2%
COc1ccc(-c2nc(CS(=O)(=O)CC(=O)NCc3cccc(Br)c3)c(C)o2)cc1	-6.3%
COc1ccccc1OCCNC(=O)CCNC(=O)c1ccccc1Cl	-10.4%
CC(C)c1ccc(NC(=S)NNc2ccc(Cl)c(C(=O)O)c2)cc1	14.4%
Cc1ccc(S(=O)(=O)N(C)C)cc1NC(=O)COC(=O)/C=C/c1cccs1	-8.51%
CN(C)CCCN(C(=O)c1ccc(S(=O)(=O)N2CCCCCC2)cc1)c1nc2cc3c(cc2s1)OCCO3	65.3% (active)
Cn1c(CCc2ccccc2)nnc1SCC(N)=O	-8.67%
CCNC(=O)COC(=O)CCNC(=O)c1cccc(C)c1	8.59%
O=C(Nc1ccccc1N1CCCC1)c1ccc(F)c(S(=O)(=O)N2CCOCC2)c1	-5.53%
COc1cc(C(=O)OCC(=O)N(CC(C)C)C2CCS(=O)(=O)C2)ccc1OCC(C)C (centres undefined)	1.65%
CCOc1ccc(-n2c(SCC(=O)OC)nc3sc4c(c3c2=O)CCN(C)C4)cc1	5.98%
COC(=O)c1cc(-c2cccs2)nc2ccccc12	5.51%
Cc1ccc(-c2cc(=O)[nH]c(NCc3ccccc3)n2)cc1	-16.4%
Cc1nc([N+](=O)[O-])nn1C12CC3CC(CC(Br)(C3)C1)C2	59.3% (active)

SMILES	inhibition
O=C1C(=O)N(CC2COc3ccccc3O2)c2ccccc21 (centres undefined)	-17%
CCC(C)(C)n1nnnc1C(c1cccs1)N1CCN(Cc2ccccc2)CC1 (centres undefined)	5.19%
CCOc1ccc(NC(=O)CCC(=O)N/N=C/c2ccc([N+](=O)[O-])s2)cc1	50.6%
Cn1c2ccccc2c(=O)c2c(=O)n(Cc3ccco3)c(COc3ccccc3)nc21	62.2% (active)
CN(C)CCN(C(=O)C1CCCCC1)c1nc2cc3c(cc2s1)OCO3	28.7%
COc1ccc(S(=O)(=O)N2CCCCC2)cc1NC(=O)C1CC(=O)N(c2ccc3c(c2)OCCO3)C1 (centres undefined)	-2.94%
CCOc1ccccc1N1CCN(C(=O)COc2ccc3c(C)cc(=O)oc3c2)CC1	24%
CC(=O)Nc1ccc(NC(=O)COc2ncnc3ccccc23)cc1	-17.1%
COc1ccc(CNS(=O)(=O)c2cc3c4c(c2)CCN4C(=O)CC3)cc1	-11.2%
COc1ccc(-c2nc3c(s2)CCc2onc(-c4ccc(Br)cc4)c2-3)cc1	-2.05%
CCc1ccc(N2CC(C(=O)Nc3ccc(S(=O)(=O)Nc4nccs4)cc3)CC2=O)cc1 (centres undefined)	-8.72%
COc1cc2c(cc1OC)C(C(=O)NCc1ccco1)C1c3ccccc3CCN1C2=O (centres undefined)	7.27%
S=C(NCc1ccc(Cl)cc1)NC12CC3CC(CC(C3)C1)C2	57.1% (active)
CCCNC(=O)c1c(Cl)cnn1-c1ccc(C)cc1	-28%
CN(C)CCOc1ccc(Cl)cc1C(C)(C)C	57.6% (active)
O=C(CCc1ccccc1)Nc1ncc([N+](=O)[O-])s1	86.1% (active)
CCOC(=O)N1CCN(C(c2cccnc2)c2ccc3cccnc3c2O)CC1 (centres undefined)	30.1%
Cc1ccc(-c2cn(S(=O)(=O)c3cccc([N+](=O)[O-])c3)nc2N)cc1	63.5% (active)
CC1CCCCN1S(=O)(=O)c1ccc(C(=O)Nc2nnc(-c3cccs3)o2)cc1 (centres undefined)	43.1%
Cc1ccc(-c2c(C)n([O-])c3c([n+]2=O)CCC3)cc1	-4.48%
O=C(COC(=O)/C=C/c1ccc(OC(F)F)cc1)NC1CCCCC1	-1.87%
